{"source": "ChEMBL document CHEMBL4665779", "about": "“Novel 2-Substituted 3-Hydroxy-1,6-dimethylpyridin-4(1H)-ones as Dual-Acting Biofilm Inhibitors of Pseudomonas aeruginosa” (J Med Chem, 2020)", "key": {"Pseudomonas aeruginosa [1]": {"tested_on": "Pseudomonas aeruginosa", "test": "Inhibition of twitching motility in Pseudomonas aeruginosa PAO1 assessed at 1.25 to 20 uM measured after 16 hrs", "type": "functional", "conditions": "dose microM 1.25-20, time 16.0 hrs", "summary_of_the_method": "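Plates of LB with 1% agar, 0.5% casamino acids and 0.5% glucose contained compound at 0–20 μM. After drying 1 h, 1 μL PAO1 (OD600 1) was inoculated at the plate bottom and incubated 16 h at 37 °C. Three independent experiments.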"}, "Pseudomonas aeruginosa [2]": {"tested_on": "Pseudomonas aeruginosa", "test": "Inhibition of biofilm formation in multidrug resistant Pseudomonas aeruginosa 1121 at 20 uM relative to control", "type": "functional"}, "Pseudomonas aeruginosa [3]": {"tested_on": "Pseudomonas aeruginosa", "test": "Antibacterial activity against Pseudomonas aeruginosa infected in human L02 assessed as increase in cell survival pretreated for 24 hrs followed by cell addition and measured 4 hrs post-infection by MTT assay", "type": "functional, organism-based", "conditions": "dose microM 1.25-20, time 28.0 hrs", "summary_of_the_method": "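P. aeruginosa cultures were grown with 0, 1.25, 2.5, 5, 10 or 20 μM compound for 24 h at 37 °C with shaking. Washed cells (in DMEM) were infected at MOI 100 for 4 h. Bacteria were then killed with 500 μg/mL gentamycin for 2 h, and cells were given 500 μg/mL MTT for 16 h. Formazan was dissolved in DMSO and read at 570 nm.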"}, "Pseudomonas aeruginosa [4]": {"tested_on": "Pseudomonas aeruginosa", "test": "Inhibition of biofilm formation in multidrug resistant Pseudomonas aeruginosa 1121 at 2.5 uM relative to control", "type": "functional"}, "Pseudomonas aeruginosa [5]": {"tested_on": "Pseudomonas aeruginosa", "test": "Antibacterial activity against Pseudomonas aeruginosa infected in human L02 assessed as cell survival at 20 uM pretreated for 24 hrs followed by cell addition and measured 4 hrs post-infection by MTT assay (reference value: 40.7%)", "type": "functional", "conditions": "time 28 hrs"}, "Pseudomonas aeruginosa [6]": {"tested_on": "Pseudomonas aeruginosa", "test": "Inhibition of biofilm formation in multidrug resistant Pseudomonas aeruginosa FB at 10 uM relative to control", "type": "functional"}, "Pseudomonas aeruginosa [7]": {"tested_on": "Pseudomonas aeruginosa", "test": "Inhibition of biofilm formation in multidrug resistant Pseudomonas aeruginosa 1167 at 2.5 uM relative to control", "type": "functional"}, "Pseudomonas aeruginosa [8]": {"tested_on": "Pseudomonas aeruginosa", "test": "Inhibition of biofilm formation in multidrug resistant Pseudomonas aeruginosa 1129 at 1.25 uM relative to control", "type": "functional"}, "[9]": {"test": "Metal chelating activity assessed as negative logarithm of total free ferric ion concentration in a solution under biological conditions", "summary_of_the_method": "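Fluorescence competition with CP645 (6 μM), quenched by Fe-NTA (2 μM) for 30 min before compound (60 μM) was added in Chelex-treated MOPS. Fluorescence was read after 48 h, with DFP as reference. pFe(III) was calculated from relative fluorescence as % = 11.743 pFe(III) − 169. Mean of three determinations.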"}, "Pseudomonas aeruginosa [10]": {"tested_on": "Pseudomonas aeruginosa", "test": "Inhibition of swarming motility of Pseudomonas aeruginosa PAO1 measured after 16 hrs", "type": "functional, organism-based", "conditions": "dose microM 1.25-20, time 16.0 hrs", "summary_of_the_method": "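LB plates with 0.5% agar, 0.5% casamino acids and 0.5% glucose contained compound at 0–20 μM. Plates were dried 1 h, then 1 μL PAO1 (OD600 1) was spotted on the centre. Incubation was 16 h at 37 °C; three independent experiments.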"}, "[11]": {"target": "T1, Anthranilate--CoA ligase (Pseudomonas aeruginosa (strain ATCC 15692 / DSM 22644 / CIP 104116 /JCM 14847 / LMG 12228 / 1C / PRS 101 / PAO1)) (UniProt Q9I4X3)", "T1 sequence (whole entry)": "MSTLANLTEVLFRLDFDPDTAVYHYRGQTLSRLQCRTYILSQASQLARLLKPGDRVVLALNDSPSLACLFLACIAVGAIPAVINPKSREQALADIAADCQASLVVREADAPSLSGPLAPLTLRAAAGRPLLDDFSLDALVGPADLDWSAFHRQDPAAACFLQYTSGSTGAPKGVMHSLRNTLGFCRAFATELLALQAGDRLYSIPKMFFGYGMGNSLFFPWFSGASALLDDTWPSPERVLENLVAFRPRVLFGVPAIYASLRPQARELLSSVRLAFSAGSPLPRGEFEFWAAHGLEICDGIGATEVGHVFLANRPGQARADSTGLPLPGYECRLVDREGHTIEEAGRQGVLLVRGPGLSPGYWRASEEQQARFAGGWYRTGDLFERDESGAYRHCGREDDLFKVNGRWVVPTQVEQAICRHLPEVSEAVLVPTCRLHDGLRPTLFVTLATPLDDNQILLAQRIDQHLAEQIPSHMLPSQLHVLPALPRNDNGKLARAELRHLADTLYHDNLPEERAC", "test": "Inhibition of pqsA fluorescence in Pseudomonas aeruginosa PAO1 transfected with GFP by measuring fluorescence intensity every 15 mins for 12 hrs by microtiter plate reader assay", "conditions": "dose microM 1.25-20, time 12.0 hrs", "summary_of_the_method": "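PAO1-gfp, PAO1-lasB-gfp, PAO1-rhlA-gfp or PAO1-pqsA-gfp reporters were grown overnight in LB, then diluted in ABTGC medium to OD600 0.02, with compound at 1.25–20 μM. Controls were 0.1% DMSO and a blank. OD600 and GFP fluorescence (ex 485/em 535 nm) were read every 15 min for at least 12 h at 37 °C; triplicate.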"}, "Pseudomonas aeruginosa [12]": {"tested_on": "Pseudomonas aeruginosa", "test": "Inhibition of biofilm formation in multidrug resistant Pseudomonas aeruginosa FB at 1.25 uM relative to control", "type": "functional"}, "Pseudomonas aeruginosa [13]": {"tested_on": "Pseudomonas aeruginosa", "test": "Antibiofilm activity against Pseudomonas aeruginosa PAO1 assessed as inhibition of biofilm formation after 18 hrs by crystal violet staining based assay", "type": "functional, organism-based", "conditions": "PAO1, 18 h"}, "Pseudomonas aeruginosa [14]": {"tested_on": "Pseudomonas aeruginosa", "test": "Inhibition of biofilm formation in multidrug resistant Pseudomonas aeruginosa 1121 at 10 uM relative to control", "type": "functional"}, "Pseudomonas aeruginosa [15]": {"tested_on": "Pseudomonas aeruginosa", "test": "Binding affinity to […] overexpressed in Pseudomonas aeruginosa PAO1 assessed as inhibition of biofilm formation at 1.25 to 20 uM", "conditions": "dose microM 1.25-20"}, "[16]": {"tested_on": "Pseudomonas aeruginosa PAO1", "test": "Induction of iron chelation in Pseudomonas aeruginosa PAO1 assessed as increase in iron deficiency by measuring change in total ferric ion concentration at 20 uM by inductively coupled plasma mass spectrometry (reference value: 1.91 +/- 0.8 uM)"}, "Pseudomonas aeruginosa [17]": {"tested_on": "Pseudomonas aeruginosa", "test": "Inhibition of biofilm formation in multidrug resistant Pseudomonas aeruginosa 1129 at 20 uM relative to control", "type": "functional"}, "Pseudomonas aeruginosa [18]": {"tested_on": "Pseudomonas aeruginosa", "test": "Antibiofilm activity against Pseudomonas aeruginosa PAO1 assessed as reduction in biofilm mass at 1.25 uM after 24 hrs by microtiter plate assay relative to control", "type": "functional", "parameters": "scale not given: the % may be the effect or the level left", "summary_of_the_method": "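PAO1 (OD600 0.05) was cultured in ABTGC medium at 37 °C for 24 h with compound (1.25–20 μM for the dose series). Wells were PBS-washed three times, methanol-fixed for 30 min, air-dried, and stained with 0.1% crystal violet for 30 min. Stain was solubilized in 33% acetic acid and read at 570 nm. Compound stocks were […]. Run in triplicate.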"}, "[19]": {"test": "Growth inhibition of Pseudomonas aeruginosa PAO1 at 1.25 to 20 uM measured after 10 hrs in ABTGC media", "conditions": "dose 1.25-20 µM"}, "Pseudomonas aeruginosa [20]": {"tested_on": "Pseudomonas aeruginosa", "test": "Inhibition of biofilm formation in multidrug resistant Pseudomonas aeruginosa 1129 at 10 uM relative to control", "type": "functional"}}, "note": "Calls of active or inactive are those of the source. The calls are words filed in the database; no cut-off is given here.", "data": [{"smiles": "CCCCCCC(=O)NCc1c(O)c(=O)cc(C)n1C", "values": [{"measurement": "inhibition", "setting": "Pseudomonas aeruginosa [1]", "result": "inactive"}, {"measurement": "inhibition at 20 µM", "setting": "Pseudomonas aeruginosa [2]", "result": 23.2, "unit": "%"}, {"measurement": "Activity", "setting": "Pseudomonas aeruginosa [3]", "result": "Dose-dependent effect"}, {"measurement": "inhibition at 2.5 µM", "setting": "Pseudomonas aeruginosa [4]", "result": 7.68, "unit": "%"}, {"measurement": "survival at 20 µM", "setting": "Pseudomonas aeruginosa [5]", "result": 89.9, "unit": "%"}, {"measurement": "inhibition at 10 µM", "setting": "Pseudomonas aeruginosa [6]", "result": 18.4, "unit": "%"}, {"measurement": "inhibition at 2.5 µM", "setting": "Pseudomonas aeruginosa [7]", "result": 34.6, "unit": "%"}, {"measurement": "inhibition at 1.25 µM", "setting": "Pseudomonas aeruginosa [8]", "result": 12.7, "unit": "%"}, {"measurement": "pFe3+", "setting": "[9]", "result": 20.6}, {"measurement": "inhibition", "setting": "Pseudomonas aeruginosa [10]", "result": "Dose-dependent effect"}, {"measurement": "inhibition", "setting": "[11]", "result": "Dose-dependent effect"}, {"measurement": "inhibition at 1.25 µM", "setting": "Pseudomonas aeruginosa [12]", "result": -5.12, "unit": "%"}, {"measurement": "IC50", "setting": "Pseudomonas aeruginosa [13]", "result": 6.57, "unit": "µM"}, {"measurement": "inhibition at 10 µM", "setting": "Pseudomonas aeruginosa [14]", "result": 4.41, "unit": "%"}, {"measurement": "inhibition", "setting": "Pseudomonas aeruginosa [15]", "result": "Active"}, {"measurement": "Activity", "setting": "[16]", "result": 0.88, "unit": "µM"}, {"measurement": "inhibition at 20 µM", "setting": "Pseudomonas aeruginosa [17]", "result": 40, "unit": "%"}, {"measurement": "Activity", "setting": "Pseudomonas aeruginosa [18]", "result": ">25", "unit": "%"}, {"measurement": "growth inhibition (GI)", "setting": "[19]", "result": "Non-Toxic"}, {"measurement": "inhibition at 10 µM", "setting": "Pseudomonas aeruginosa [20]", "result": 30.4, "unit": "%"}]}]}
